{"source": "ChEMBL document CHEMBL5653631", "about": "“A Potent and Selective ULK1 Inhibitor Suppresses Autophagy and Sensitizes Cancer Cells to Nutrient Stress” (iScience, 2018)", "key": {"[1]": {"target": "Protein-tyrosine kinase 6 (Homo sapiens) (UniProt Q13882)", "experiment": "Inhibition of human recombinant BRK at 40 nM related to control ULK1"}, "[2]": {"target": "Activin receptor type-1-like (Homo sapiens) (UniProt P37023)", "experiment": "Inhibition of human recombinant ALK1 at 40 nM related to control ULK1", "outline": "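Radiometric activity assays in a panel of 327 human recombinant kinases, each run in duplicate at one inhibitor concentration. Activity remaining is expressed as percent of vehicle control, and percent inhibition is calculated as 100% minus percent activity remaining.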"}, "[3]": {"target": "Vascular endothelial growth factor receptor 2 (Homo sapiens) (UniProt P35968)", "experiment": "Inhibition of human recombinant KDR at 40 nM related to control ULK1"}, "[4]": {"target": "Cyclin-dependent kinase 7 (Homo sapiens) (UniProt P50613)", "sequence (P50613 whole entry)": "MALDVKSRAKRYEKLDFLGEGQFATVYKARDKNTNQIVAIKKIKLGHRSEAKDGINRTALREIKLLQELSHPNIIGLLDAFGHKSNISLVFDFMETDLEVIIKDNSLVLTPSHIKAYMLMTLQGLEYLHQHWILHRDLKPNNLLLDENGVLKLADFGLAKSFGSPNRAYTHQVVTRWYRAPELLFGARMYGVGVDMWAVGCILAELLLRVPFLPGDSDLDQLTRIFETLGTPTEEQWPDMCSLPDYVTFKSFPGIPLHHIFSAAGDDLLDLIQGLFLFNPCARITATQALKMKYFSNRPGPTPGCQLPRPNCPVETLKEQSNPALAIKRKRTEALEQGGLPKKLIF", "experiment": "Inhibition of human recombinant CDK7 at 40 nM in presence of ATP by radiometric assay relative to control"}, "[5]": {"target": "Cyclin-dependent kinase 5 (Homo sapiens) (UniProt Q00535)", "experiment": "Inhibition of human recombinant CDK5 at 500 nM related to control ULK1"}, "[6]": {"target": "T1, Serine/threonine-protein kinase BRSK1 (Homo sapiens) (UniProt Q8TDC3)", "T1 sequence (whole entry)": "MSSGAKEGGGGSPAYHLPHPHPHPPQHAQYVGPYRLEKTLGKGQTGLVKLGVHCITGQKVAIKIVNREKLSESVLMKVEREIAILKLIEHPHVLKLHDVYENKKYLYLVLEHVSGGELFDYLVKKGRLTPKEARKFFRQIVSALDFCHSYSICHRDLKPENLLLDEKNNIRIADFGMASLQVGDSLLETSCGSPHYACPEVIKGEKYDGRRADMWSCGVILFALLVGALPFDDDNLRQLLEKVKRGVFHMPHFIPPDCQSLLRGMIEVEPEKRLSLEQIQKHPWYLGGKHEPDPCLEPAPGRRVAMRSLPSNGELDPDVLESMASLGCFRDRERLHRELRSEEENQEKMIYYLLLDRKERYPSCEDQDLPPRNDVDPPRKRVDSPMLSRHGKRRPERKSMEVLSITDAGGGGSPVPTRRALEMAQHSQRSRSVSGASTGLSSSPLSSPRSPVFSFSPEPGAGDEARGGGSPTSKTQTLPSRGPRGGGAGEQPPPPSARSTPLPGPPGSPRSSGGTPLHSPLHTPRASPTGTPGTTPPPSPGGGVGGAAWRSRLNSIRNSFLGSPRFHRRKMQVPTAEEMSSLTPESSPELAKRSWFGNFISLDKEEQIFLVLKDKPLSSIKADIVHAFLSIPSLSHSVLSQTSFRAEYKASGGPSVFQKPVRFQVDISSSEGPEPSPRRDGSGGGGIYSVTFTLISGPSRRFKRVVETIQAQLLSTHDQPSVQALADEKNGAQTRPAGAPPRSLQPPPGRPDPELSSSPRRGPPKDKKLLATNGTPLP", "experiment": "Inhibition of human recombinant BRSK1 at 500 nM in presence of ATP by radiometric assay relative to control", "outline": "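Recombinant human kinase panel (327 kinases) run as radiometric activity assays, each kinase in duplicate at one compound concentration. Activity remaining expressed relative to vehicle control; percent inhibition taken as 100% minus % activity remaining.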"}, "[7]": {"target": "Mast/stem cell growth factor receptor Kit (Homo sapiens) (UniProt P10721)", "sequence (P10721 whole entry)": "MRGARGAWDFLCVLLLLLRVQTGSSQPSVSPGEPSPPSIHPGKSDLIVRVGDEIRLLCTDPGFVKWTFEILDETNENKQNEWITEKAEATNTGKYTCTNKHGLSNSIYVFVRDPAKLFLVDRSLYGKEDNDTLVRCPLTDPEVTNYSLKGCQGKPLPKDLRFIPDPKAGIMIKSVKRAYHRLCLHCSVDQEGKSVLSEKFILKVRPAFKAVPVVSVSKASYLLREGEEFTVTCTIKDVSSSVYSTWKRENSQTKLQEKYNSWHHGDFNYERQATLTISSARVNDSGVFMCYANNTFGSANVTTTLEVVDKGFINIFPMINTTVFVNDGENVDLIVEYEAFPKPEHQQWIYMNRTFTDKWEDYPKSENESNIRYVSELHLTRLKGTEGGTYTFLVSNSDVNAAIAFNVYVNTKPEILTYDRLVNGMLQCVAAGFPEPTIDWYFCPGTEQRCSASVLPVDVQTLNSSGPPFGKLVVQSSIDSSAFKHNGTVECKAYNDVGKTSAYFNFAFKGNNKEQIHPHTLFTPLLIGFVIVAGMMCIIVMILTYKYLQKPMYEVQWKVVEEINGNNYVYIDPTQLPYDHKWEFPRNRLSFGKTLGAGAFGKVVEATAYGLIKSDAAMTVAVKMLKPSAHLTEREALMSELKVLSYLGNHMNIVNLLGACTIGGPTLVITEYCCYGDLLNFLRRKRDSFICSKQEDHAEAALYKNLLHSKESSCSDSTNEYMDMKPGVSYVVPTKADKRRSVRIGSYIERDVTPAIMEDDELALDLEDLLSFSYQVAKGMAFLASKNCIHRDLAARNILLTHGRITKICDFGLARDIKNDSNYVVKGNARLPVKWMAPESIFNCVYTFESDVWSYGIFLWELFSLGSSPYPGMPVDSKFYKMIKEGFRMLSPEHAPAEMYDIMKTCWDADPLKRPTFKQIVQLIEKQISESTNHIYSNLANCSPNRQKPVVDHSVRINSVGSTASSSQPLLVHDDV", "experiment": "Inhibition of human recombinant KIT at 500 nM related to control ULK1"}, "[8]": {"target": "Mitogen-activated protein kinase 1 (Homo sapiens) (UniProt P28482)", "experiment": "Inhibition of human recombinant Erk2 at 500 nM related to control ULK1"}, "[9]": {"target": "cAMP-dependent protein kinase catalytic subunit alpha (Homo sapiens) (UniProt P17612)", "experiment": "Inhibition of human recombinant PKACalpha at 500 nM related to control ULK1"}, "[10]": {"target": "Cyclin-dependent kinase 7 (Homo sapiens) (UniProt P50613)", "experiment": "Inhibition of human recombinant CDK7 at 15 nM in presence of ATP by radiometric assay relative to control"}, "[11]": {"target": "Serine/threonine-protein kinase WNK1 (Homo sapiens) (UniProt Q9H4A3)", "sequence (Q9H4A3 whole entry, looked up)": "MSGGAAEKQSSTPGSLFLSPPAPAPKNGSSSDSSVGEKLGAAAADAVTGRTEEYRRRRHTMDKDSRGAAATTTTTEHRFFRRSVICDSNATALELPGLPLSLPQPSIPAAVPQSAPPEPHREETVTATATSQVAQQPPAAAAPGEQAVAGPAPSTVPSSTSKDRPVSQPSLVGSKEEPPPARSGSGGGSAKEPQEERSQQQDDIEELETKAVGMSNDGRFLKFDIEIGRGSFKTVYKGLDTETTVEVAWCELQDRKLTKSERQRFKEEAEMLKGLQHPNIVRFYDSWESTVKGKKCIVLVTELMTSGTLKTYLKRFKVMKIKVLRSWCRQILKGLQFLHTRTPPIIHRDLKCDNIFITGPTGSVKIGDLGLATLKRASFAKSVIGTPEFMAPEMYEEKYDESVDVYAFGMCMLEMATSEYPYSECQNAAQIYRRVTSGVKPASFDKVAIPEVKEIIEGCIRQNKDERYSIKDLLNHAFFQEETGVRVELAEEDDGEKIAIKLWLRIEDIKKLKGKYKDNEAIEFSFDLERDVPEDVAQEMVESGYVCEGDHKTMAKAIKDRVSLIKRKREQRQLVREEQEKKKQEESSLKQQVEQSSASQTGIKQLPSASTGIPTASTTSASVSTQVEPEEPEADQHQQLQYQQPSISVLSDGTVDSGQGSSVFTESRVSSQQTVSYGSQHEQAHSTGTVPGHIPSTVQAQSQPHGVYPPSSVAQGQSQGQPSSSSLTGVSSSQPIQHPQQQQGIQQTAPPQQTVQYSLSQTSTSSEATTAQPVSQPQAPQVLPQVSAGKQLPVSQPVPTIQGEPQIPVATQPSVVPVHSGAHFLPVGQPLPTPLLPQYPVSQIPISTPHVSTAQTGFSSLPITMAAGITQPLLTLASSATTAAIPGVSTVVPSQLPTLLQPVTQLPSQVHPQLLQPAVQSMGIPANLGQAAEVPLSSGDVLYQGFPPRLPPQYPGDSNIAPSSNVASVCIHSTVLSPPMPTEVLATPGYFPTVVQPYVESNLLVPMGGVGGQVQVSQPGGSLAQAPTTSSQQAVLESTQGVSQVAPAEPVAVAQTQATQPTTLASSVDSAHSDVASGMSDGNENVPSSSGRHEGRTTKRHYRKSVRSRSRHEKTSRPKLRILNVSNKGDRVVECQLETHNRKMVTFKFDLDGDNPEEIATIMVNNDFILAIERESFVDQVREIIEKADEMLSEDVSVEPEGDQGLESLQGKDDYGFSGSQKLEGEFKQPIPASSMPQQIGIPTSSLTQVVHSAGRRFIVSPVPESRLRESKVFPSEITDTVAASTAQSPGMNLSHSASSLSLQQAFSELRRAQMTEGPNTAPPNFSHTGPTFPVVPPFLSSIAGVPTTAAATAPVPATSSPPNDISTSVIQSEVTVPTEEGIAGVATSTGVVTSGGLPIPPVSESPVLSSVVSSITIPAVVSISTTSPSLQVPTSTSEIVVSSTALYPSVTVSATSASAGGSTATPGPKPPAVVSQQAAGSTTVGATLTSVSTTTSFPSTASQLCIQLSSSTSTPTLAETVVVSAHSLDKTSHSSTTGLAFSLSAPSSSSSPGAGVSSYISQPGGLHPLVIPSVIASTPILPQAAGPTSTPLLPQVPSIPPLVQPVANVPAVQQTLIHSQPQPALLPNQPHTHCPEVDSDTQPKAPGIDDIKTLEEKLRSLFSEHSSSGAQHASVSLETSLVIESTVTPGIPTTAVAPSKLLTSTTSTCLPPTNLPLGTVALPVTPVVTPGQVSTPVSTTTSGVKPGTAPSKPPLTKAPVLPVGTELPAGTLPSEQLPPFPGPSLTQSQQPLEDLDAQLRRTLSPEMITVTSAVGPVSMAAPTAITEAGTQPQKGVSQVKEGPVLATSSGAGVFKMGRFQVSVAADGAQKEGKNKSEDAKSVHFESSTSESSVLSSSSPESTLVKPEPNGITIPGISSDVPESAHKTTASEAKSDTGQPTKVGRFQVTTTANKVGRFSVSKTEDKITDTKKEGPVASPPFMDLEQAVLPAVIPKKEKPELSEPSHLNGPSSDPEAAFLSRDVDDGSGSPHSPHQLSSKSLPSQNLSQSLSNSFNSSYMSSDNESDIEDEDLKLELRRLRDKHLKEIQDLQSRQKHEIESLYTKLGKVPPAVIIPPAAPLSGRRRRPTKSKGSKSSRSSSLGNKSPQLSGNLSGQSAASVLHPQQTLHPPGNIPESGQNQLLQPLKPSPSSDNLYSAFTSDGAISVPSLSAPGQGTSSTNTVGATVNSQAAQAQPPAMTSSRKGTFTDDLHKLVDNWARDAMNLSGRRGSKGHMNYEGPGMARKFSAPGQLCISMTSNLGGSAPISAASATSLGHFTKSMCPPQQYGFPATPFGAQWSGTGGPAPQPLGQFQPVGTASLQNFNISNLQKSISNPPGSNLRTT", "experiment": "Inhibition of human recombinant Wnk1 at 15 nM in presence of ATP by radiometric assay relative to control"}, "[12]": {"target": "Mast/stem cell growth factor receptor Kit (Homo sapiens) (UniProt P10721)", "experiment": "Inhibition of human recombinant KIT at 15 nM in presence of ATP by radiometric assay relative to control"}, "[13]": {"target": "T2, Serine/threonine-protein kinase TBK1 (Homo sapiens) (UniProt Q9UHD2)", "T2 sequence (whole entry)": "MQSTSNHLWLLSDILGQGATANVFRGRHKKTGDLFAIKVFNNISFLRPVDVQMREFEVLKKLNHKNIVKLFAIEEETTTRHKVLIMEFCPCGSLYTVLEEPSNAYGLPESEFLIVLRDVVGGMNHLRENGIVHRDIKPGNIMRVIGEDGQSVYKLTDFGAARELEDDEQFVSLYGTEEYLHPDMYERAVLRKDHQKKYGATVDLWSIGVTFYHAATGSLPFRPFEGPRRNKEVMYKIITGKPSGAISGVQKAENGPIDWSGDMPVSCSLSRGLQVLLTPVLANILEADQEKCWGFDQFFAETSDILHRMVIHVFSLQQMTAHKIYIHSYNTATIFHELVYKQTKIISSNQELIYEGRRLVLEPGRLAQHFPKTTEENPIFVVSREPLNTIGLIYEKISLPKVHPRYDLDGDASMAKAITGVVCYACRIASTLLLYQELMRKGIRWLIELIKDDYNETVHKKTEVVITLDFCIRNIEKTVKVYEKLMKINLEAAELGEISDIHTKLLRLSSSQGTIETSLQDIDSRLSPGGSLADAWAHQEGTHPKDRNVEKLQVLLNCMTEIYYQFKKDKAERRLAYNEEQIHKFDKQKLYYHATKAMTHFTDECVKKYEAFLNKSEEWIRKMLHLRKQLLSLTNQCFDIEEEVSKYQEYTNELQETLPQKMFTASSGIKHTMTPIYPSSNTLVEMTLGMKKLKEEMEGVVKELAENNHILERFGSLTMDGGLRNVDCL", "experiment": "Inhibition of human recombinant TBK1 at 15 nM related to control ULK1"}, "[14]": {"target": "Homeodomain-interacting protein kinase 1 (Homo sapiens) (UniProt Q86Z02)", "sequence (Q86Z02 whole entry, looked up)": "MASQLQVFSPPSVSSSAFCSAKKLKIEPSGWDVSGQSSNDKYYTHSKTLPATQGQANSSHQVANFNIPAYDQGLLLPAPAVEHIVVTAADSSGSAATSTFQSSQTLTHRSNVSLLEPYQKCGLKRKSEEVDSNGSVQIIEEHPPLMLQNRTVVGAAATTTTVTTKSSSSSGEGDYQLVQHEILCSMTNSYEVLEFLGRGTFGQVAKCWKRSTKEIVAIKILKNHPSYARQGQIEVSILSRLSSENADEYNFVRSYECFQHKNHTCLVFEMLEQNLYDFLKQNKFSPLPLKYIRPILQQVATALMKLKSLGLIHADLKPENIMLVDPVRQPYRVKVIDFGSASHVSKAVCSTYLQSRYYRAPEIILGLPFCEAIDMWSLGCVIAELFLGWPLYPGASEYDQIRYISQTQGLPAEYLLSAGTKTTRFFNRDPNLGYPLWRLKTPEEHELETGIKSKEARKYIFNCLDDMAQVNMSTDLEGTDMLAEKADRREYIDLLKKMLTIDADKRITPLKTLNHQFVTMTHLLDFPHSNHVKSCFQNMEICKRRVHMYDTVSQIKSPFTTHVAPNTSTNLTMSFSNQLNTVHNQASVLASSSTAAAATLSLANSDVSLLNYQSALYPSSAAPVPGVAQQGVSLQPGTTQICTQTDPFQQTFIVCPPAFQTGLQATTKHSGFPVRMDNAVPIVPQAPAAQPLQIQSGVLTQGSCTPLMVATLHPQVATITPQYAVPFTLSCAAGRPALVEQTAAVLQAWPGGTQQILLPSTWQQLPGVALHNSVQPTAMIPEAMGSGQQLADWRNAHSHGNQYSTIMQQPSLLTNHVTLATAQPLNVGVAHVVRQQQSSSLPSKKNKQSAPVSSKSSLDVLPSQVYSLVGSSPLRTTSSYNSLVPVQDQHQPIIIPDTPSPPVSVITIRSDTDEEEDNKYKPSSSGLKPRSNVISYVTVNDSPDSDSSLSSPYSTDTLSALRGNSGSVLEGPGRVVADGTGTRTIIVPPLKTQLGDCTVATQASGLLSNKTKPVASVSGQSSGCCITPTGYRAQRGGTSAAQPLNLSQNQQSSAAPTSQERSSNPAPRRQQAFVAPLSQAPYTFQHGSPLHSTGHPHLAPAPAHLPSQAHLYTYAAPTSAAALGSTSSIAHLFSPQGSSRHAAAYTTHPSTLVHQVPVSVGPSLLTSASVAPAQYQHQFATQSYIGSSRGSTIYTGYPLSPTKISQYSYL", "experiment": "Inhibition of human recombinant HIPK1 at 15 nM in presence of ATP by radiometric assay relative to control"}, "[15]": {"target": "T3, Serine/threonine-protein kinase Sgk2 (Homo sapiens) (UniProt Q9HBY8)", "T3 sequence (whole entry)": "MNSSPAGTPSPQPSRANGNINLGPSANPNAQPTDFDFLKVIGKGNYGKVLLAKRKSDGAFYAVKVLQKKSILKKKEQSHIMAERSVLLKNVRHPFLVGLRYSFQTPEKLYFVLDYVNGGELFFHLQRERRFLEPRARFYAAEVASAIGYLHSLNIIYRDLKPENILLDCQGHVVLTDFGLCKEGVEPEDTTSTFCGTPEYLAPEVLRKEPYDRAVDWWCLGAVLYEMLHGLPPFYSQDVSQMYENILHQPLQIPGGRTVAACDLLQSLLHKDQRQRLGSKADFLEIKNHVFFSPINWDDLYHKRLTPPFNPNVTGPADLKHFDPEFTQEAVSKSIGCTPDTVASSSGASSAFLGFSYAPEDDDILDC", "experiment": "Inhibition of human recombinant SGK2 at 15 nM related to control ULK1"}}, "data": [{"smiles": "O=C(N[C@@H](C1CC1)C(F)(F)F)c1cc(-c2cnn3cc(-c4ccc(F)cc4)cnc23)cs1", "values": [{"measurement": "fold change (FC)", "setting": "[1]", "result": 0}, {"measurement": "fold change (FC)", "setting": "[2]", "result": 0.01}, {"measurement": "fold change (FC)", "setting": "[3]", "result": 0.07}, {"measurement": "inhibition", "setting": "[4]", "result": 23, "unit": "%"}]}, {"smiles": "CNC(=O)c1ccccc1Oc1nc(Nc2cc(OC)c(OC)c(OC)c2)ncc1Br", "values": [{"measurement": "fold change (FC)", "setting": "[5]", "result": 0.77}, {"measurement": "inhibition", "setting": "[6]", "result": 2, "unit": "%"}, {"measurement": "fold change (FC)", "setting": "[7]", "result": 0.01}, {"measurement": "fold change (FC)", "setting": "[8]", "result": 0}, {"measurement": "fold change (FC)", "setting": "[9]", "result": 0}]}, {"smiles": "CC(C)[C@H](NC(=O)c1cc(-c2cnn3cc(-c4ccc(OCCN5CCCCC5)cc4)cnc23)cs1)C(F)(F)F", "values": [{"measurement": "inhibition", "setting": "[10]", "result": 16, "unit": "%"}, {"measurement": "inhibition", "setting": "[11]", "result": 4, "unit": "%"}, {"measurement": "inhibition", "setting": "[12]", "result": 0, "unit": "%"}, {"measurement": "fold change (FC)", "setting": "[13]", "result": 0.9}, {"measurement": "inhibition", "setting": "[14]", "result": 0, "unit": "%"}, {"measurement": "fold change (FC)", "setting": "[15]", "result": 0}]}]}
